In PubChem BioAssay AID463201 (Sanford-Burnham Center for Chemical Genomics, 2010):
The source made the active and inactive calls.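 Rule for the calls: active = activation above 50% at 10 µM in both replicate datasets; inactive = the rest.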

Target: Vasopressin V2 receptor (Homo sapiens) (UniProt P30518)
Test: agonism at AVPR2 via arrestin translocation – imaging, beta-arrestin-GFP, U2OS, agonist mode, selectivity assay for GPR35 antagonist project, SAR follow-up (AID 463201)
Details: U2OS V2R beta-arrestin-GFP translocation imaging, 40 min; at 10 µM; stronger effect = higher value
Procedure, shortened: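 Material: U2OS cells stably expressing human vasopressin receptor and beta-arrestin2-GFP / Medium: serum-free culture medium during compound exposure / Schedule: compound exposure 40 min at 37 °C, then fixation / Signal: imaging of arrestin-GFP aggregates in fixed cells / Control set: arginine vasopressin at 0.01 µIU/mL (low) and 10 mIU/mL (high)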

Sequence of Vasopressin V2 receptor (Homo sapiens) (P30518 whole entry, looked up): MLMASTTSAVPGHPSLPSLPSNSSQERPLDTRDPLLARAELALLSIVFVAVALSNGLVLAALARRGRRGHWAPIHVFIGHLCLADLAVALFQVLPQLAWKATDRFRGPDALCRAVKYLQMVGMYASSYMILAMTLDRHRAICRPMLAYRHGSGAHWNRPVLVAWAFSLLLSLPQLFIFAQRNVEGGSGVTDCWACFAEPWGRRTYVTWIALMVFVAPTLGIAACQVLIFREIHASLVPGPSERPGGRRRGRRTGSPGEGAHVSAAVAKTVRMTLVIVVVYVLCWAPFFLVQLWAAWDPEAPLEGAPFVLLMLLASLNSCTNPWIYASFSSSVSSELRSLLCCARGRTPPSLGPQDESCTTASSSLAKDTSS

activation, inactive:
CC(C)c1ccc(NC(=O)CSc2nc3ccsc3c(=O)n2Cc2ccc(C(=O)O)cc2)cc1 0.05%
O=C(CCCN1C(=O)/C(=C/c2ccc3c(c2)OCO3)SC1=S)Nc1cccc(C(=O)O)c1 -0.29%
O=C(CCCN1C(=O)/C(=C/c2ccccc2)SC1=S)Nc1ccc(C(=O)O)c(O)c1 1.45%
O=C(CCCN1C(=O)/C(=C/c2ccc3c(c2)OCO3)SC1=S)Nc1ccc(C(=O)O)cc1 -0.34%
O=C(Nc1ccc2nc(SCc3ccccc3)sc2c1)c1ccccc1C(=O)N1CCOCC1 -0.18%
O=C(CCCN1C(=O)S/C(=C/c2ccccc2)C1=S)Nc1ccc(C(=O)O)cc1 -0.21%
Cc1c(C(=O)Nc2ccc3c(c2)OCCO3)sc2ncnc(N3CCC(C)CC3)c12 -0.03%
COc1ccc(/C=C2\SC(=S)N(CCCC(=O)Nc3ccc(O)cc3)C2=O)cc1 -0.03%
CC(/C=C1\SC(=S)N(CCCC(=O)Nc2ccc(C(=O)O)c(O)c2)C1=O)=C\c1ccccc1 0.21%
COc1cccc(/C=C2\SC(=S)N(CCCC(=O)Nc3ccc(C(=O)O)cc3)C2=O)c1 -0.18%
Clc1ccc(Cn2ncc3c(N4CCN(c5ccccc5)CC4)ncnc32)cc1 -0.08%
Cc1ccc(/C=C2\SC(=S)N(CCCC(=O)Nc3cccc(C(=O)O)c3)C2=O)cc1 -0.08%
O=C(Nc1ccc2nc(SCc3ccc(Cl)cc3)sc2c1)c1ccccc1C(=O)N1CCOCC1 0.71%
O=C(CCCN1C(=O)/C(=C\c2ccccc2)SC1=S)Nc1cccc(C(=O)O)c1 0.66%
COc1ccc(/C=C2\SC(=S)N(CCCC(=O)Nc3ccc(C(=O)O)c(O)c3)C2=O)cc1OC -0.24%
O=C(CCCN1C(=O)S/C(=C/C=C/c2ccccc2)C1=O)Nc1ccc(C(=O)O)cc1 -0.18%
Cc1ccc(/C=C2\SC(=S)N(CCCC(=O)Nc3ccc(O)cc3)C2=O)cc1 -0.18%
Cc1ccccc1N1CCN(c2ncnc3c2cnn3Cc2ccc(Cl)cc2)CC1 -0.16%
COc1ccc(/C=C2/SC(=S)N(CCCC(=O)Nc3ccc(O)cc3)C2=O)cc1 -0.32%
CCc1ccc(/C=C2\SC(=S)N(CCCC(=O)Nc3ccc(C(=O)O)cc3)C2=O)cc1 -0.5%
CC(/C=C1\SC(=S)N(CCCC(=O)Nc2ccc(C(=O)O)cc2)C1=O)=C\c1ccccc1 -0.11%
COc1ccc(/C=C2\SC(=S)N(CCCC(=O)Nc3cccc(C(=O)O)c3)C2=O)cc1OC -0.11%
O=C(CCCN1C(=O)/C(=C/c2ccc3c(c2)OCO3)SC1=S)Nc1ccc(C(=O)O)c(O)c1 0.21%
CCOc1ccc(NC(=O)CSc2nc3ccsc3c(=O)n2Cc2ccc(C(=O)O)cc2)cc1 0.24%
Cc1ccc(Cn2ncc3c(N4CCN(c5ccccc5C)CC4)ncnc32)cc1 -0.08%
CC(C)(C)c1ccc(OCCC(=O)NCCc2ccc(S(N)(=O)=O)cc2)cc1 -0.05%
Cc1nc(N2CCC(C)CC2)c2c(C)c(C(=O)Nc3ccc4c(c3)OCCO4)sc2n1 -0.13%
O=C(CCCN1C(=O)/C(=C\c2ccccc2)SC1=S)Nc1ccc(C(=O)O)cc1 0.29%
O=C(CCCN1C(=O)S/C(=C\C=C\c2ccccc2)C1=O)Nc1ccc(C(=O)O)cc1 0.11%
CCOC(=O)c1ccc(NC(=O)CCCN2C(=O)/C(=C/c3ccc(C)cc3)SC2=S)cc1 0.05%
